According to ChEMBL document CHEMBL5356968, “Miconazole-like Scaffold is a Promising Lead for Naegleria fowleri-Specific CYP51 Inhibitors” (J Med Chem, 2023):
pEC50: −log10 of the molar value.

Test system: Naegleria fowleri
Assay: Antiprotozoal activity against Naegleria fowleri European KUL assessed as inhibition of parasite growth at 10 uM incubated for 48 hrs by CellTiter-Glo luminescent cell viability assay relative to control
Assay type: functional
Details: not given
Outline: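 Axenic N. fowleri KUL trophozoites from log-phase culture in Nelson's medium with 10% FBS at 37 °C. Primary screen run in duplicate at 10 μM, 2,500 amoebae/well in 384-well format. Plates incubated 48 h at 37 °C, then viability read by CellTiter-Glo luminescence. BSL-2 handling.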

| SMILES | inhibition at 10 µM [%] |
| --- | --- |
| O=C(OC(Cn1ccnc1)c1ccccc1)c1cccc(C(F)(F)F)c1 (stereo not given) | ≥ 50 |
| COc1ccc(CC(c2ccc(OC)cc2)n2ccnc2)cc1 (stereo not given) | ≥ 50 |
| COc1ccc(C(Cc2ccc(Cl)cc2)n2ccnc2)cc1 (stereo not given) | ≥ 50 |
| Clc1ccc(-n2ccc(C(c3ccccc3)n3ccnc3)c2)cc1 (stereo not given) | ≥ 50 |
| O=C(Nc1ccc(N2CCN(c3ccc(Cl)cc3)CC2)cc1)OC(Cn1ccnc1)c1ccc(F)cc1 (stereo not given) | ≥ 50 |
| Clc1ccc(C(c2ccn(-c3ccc(Cl)cc3)c2)n2ccnc2)cc1 (stereo not given) | ≥ 50 |
| CC(C)c1cccc(NC(=O)OC(Cn2ccnc2)c2ccccc2)c1 (stereo not given) | ≥ 50 |
| COc1ccc(C(Cc2ccc(-n3cccc3)cc2)n2ccnc2)cc1 (stereo not given) | ≥ 50 |
| O=C(OC(Cn1ccnc1)c1ccc(F)cc1)c1cccc(C(F)(F)F)c1 (racemic) | ≥ 50 |

Test system: Naegleria fowleri
Assay: Antiprotozoal activity against Naegleria fowleri European KUL assessed as inhibition of parasite growth incubated for 48 hrs by CellTiter-Glo luminescent cell viability assay
Assay type: functional, organism-based
Details: not given

| SMILES | pEC50 |
| --- | --- |
| OC(Cn1cncn1)(Cn1cncn1)c1ccc(F)cc1F [FLUCONAZOLE] | 4.86 |

Test system: Naegleria fowleri
Assay: Antiprotozoal activity against Naegleria fowleri
Assay type: functional, organism-based
Details: not given
Outline: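 N. fowleri European KUL trophozoites, axenic in Nelson's medium + 10% FBS at 37 °C, harvested in log phase. Single-point screen at 10 μM in duplicate (2,500 amoebae/well). Dose–response in triplicate, serial dilution 50 to 0.39 μM (10,000 amoebae/well). 48 h at 37 °C; viability by CellTiter-Glo luminescence.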

| SMILES | pEC50 |
| --- | --- |
| CCC(C)n1ncn(-c2ccc(N3CCN(c4ccc(OCC5COC(Cn6cncn6)(c6ccc(Cl)cc6Cl)O5)cc4)CC3)cc2)c1=O (stereo not given) [ITRACONAZOLE] | ≥ 5.00 |
| CC[C@@H]([C@H](C)O)n1ncn(-c2ccc(N3CCN(c4ccc(OC[C@@H]5CO[C@@](Cn6cncn6)(c6ccc(F)cc6F)C5)cc4)CC3)cc2)c1=O [POSACONAZOLE] | ≥ 5.00 |

Test system: not listed separately
Assay: Drug concentration in C57BL/6 mouse brain at 40 mg/kg, ip measured after 1 hrs by HPLC-ESI-MS/MS analysis
Assay type: ADME, organism-based
Details: read-out: Drug uptake

| SMILES | concentration at 1 h [ng/g] |
| --- | --- |
| Fc1ccc([C@@H](Cn2ccnc2)OCc2cc(Cl)cc(Cl)c2)cc1 | 232 |

Test system: not listed separately
Assay: Drug concentration in C57BL/6 mouse plasma at 40 mg/kg, ip measured after 1 hrs by HPLC-ESI-MS/MS analysis
Assay type: ADME, organism-based
Details: not given

| SMILES | concentration at 1 h [µg/mL] |
| --- | --- |
| Fc1ccc([C@@H](Cn2ccnc2)OCc2cc(Cl)cc(Cl)c2)cc1 | 0.656 |
| FC(F)(F)c1cccc(CO[C@H](Cn2ccnc2)c2ccc(Cl)cc2Cl)c1 | 0.037 |
